Source: PubChem
Shown are actives, neighbours in structure and some others; about 3.7% of the full set was active somewhere.
p47phox inh: p47phox/p22phox peptide binding inhibitors, primary screen, biochemical, uHTS, NADPH oxidase regulatory subunit. 220,000 tested, 0.53% active. fluorescence polarization, 2 h. inhibition, % at 24.7 µM. Neutrophil cytosol factor 1 (Homo sapiens), P14598
EBV gp42 block: Epstein-Barr virus gp42 inhibitors, primary screen, biochemical, uHTS, fluorescence polarization | Glycoprotein 42 (Epstein-Barr virus (strain AG876)), Q1HVG2 | Fluorescence polarization binding assay, mP read-out | inhibition, % (tested at 21.74 µM) | 220,000 tested, 0.42% active; in the data active = inhibition above about 50%
eIF4E-4G inh: eIF4E–eIF4G protein interaction inhibitors, primary screen, biochemical, uHTS, TR-FRET, eIF4GI fragment | Eukaryotic translation initiation factor 4E (Mus musculus) + Eukaryotic translation … | TR-FRET eIF4E-eIF4GI(517-606) binding, 2 h | inhibition, % at 21.7 µM | 220,000 tested, 0.37% active | AID 782, 2007
RBBP9 inhibitor: human RBBP9 inhibitors, primary screen, biochemical, fluorescence polarization, FP-Rh probe, HTS; recombinant RBBP9; inhibition, % at 7.94 µM; 220,000 tested, 0.2% active; AID 1515, 2009;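 active = inhibition above the campaign mean of all tested compounds plus 3 SD, cut at about 14% in these data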
Target sequence (O75884 whole entry, looked up): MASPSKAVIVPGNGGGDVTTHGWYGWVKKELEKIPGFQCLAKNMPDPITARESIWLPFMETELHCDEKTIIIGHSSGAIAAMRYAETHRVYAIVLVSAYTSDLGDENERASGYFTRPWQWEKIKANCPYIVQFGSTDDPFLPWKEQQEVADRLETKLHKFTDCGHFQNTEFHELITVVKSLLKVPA
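Assay system: recombinant human RBBP9; Reagent: Serine-hydrolase probe FP-Rh, 375 nM pre-mixing; Doses: 7.94 µM single dose, 0.794% DMSO; Incubation: 30 min then 45 min, 25 °C; Detection: fluorescence polarization (mP), excitation 525 nm, emission 598 nm; Evaluation: percent inhibition from mP, scaled between DMSO and no-protein wells.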
14-3-3 Bad inh: inhibitors of 14-3-3 zeta/Bad binding, primary screen, biochemical, TR-FRET, bovine 14-3-3 zeta; inhibition, % at 21.7 µM; TR-FRET 14-3-3zeta/Dy647-pBad peptide displacement, 1 h; 220,000 tested, 0.71% active; 14-3-3 protein zeta/delta (Bos taurus), P63103;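 active = inhibition above about 70%, limit read from the data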
Target sequence (P63103 whole entry, looked up): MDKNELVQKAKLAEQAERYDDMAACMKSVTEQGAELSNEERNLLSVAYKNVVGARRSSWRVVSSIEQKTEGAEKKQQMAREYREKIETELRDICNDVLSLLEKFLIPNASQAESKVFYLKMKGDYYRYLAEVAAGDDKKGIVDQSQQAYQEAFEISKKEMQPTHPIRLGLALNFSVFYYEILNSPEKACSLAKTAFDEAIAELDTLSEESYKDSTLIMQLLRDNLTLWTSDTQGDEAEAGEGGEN
WT yeast gro inh: growth inhibition of WT strain, primary screen, mitochondrial fusion inhibitor project, WT and mutant strains, chemical genetic. 190,000 tested, 2.1% active. mitochondrial fusion phenotypic screen. inhibition, % at 10 µM; in the data active = inhibition above about 58%; tested in S. cerevisiae
Large screens that a line does not name were inactive; [ ] = dose if it differs, or a comment.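 Rule for the calls, unless noted: active = inhibition above about 30% (limit read from the data); inactive = the rest.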

CSc1c(CC(=O)Nc2ccccc2)n(Cc2ccccc2)c2ccccc12	none
CC(O)c1nc2ccccc2n1CC(=O)Nc1ccc(F)cc1Cl (configuration not stated)	none
C=CCC(C(=O)OC)(C(=O)OC)c1ccc([N+](=O)[O-])cn1	WT yeast gro inh 66.4
O=C1C=C(NCc2ccc(Cl)cc2)CCC1	none
Brc1ccc(CSc2nnc(-c3ccccn3)n2Cc2ccco2)cc1	none
O=c1[nH]nc(-c2ccc(F)cc2)cc1Cc1ccc(F)cc1	p47phox inh 37 (no result: WT yeast gro inh)
CCN1C(c2ccccc2)C(C)C(=O)C(C)C1c1ccccc1 (configuration not stated)	WT yeast gro inh 80.8
Cn1cnnc1SCC(=O)NCCc1ccc(Cl)cc1Cl	none
CC(=O)CSc1nnc(-c2cnccn2)n1-c1ccccc1	p47phox inh 40
O=C(CN1CCN(C(c2ccccc2)c2ccccc2)CC1)N1CCOCC1	14-3-3 Bad inh 73
Cc1noc(C)c1-c1nc(CS(=O)(=O)c2ccccc2)no1	none (no result: WT yeast gro inh)
CCc1ccc(C(=O)CSc2nc(C)cc(=O)[nH]2)cc1	none
Cc1cccc(C)c1NC(=O)CSc1nnc(C)n1CC1CCCO1 (configuration not stated)	none
COc1ccc(C(=O)c2sc3nc(-c4ccccc4)ccc3c2N)cc1OC	p47phox inh 30, 14-3-3 Bad inh 84[fluorescence artefact?]
OC(CNCc1cccc(Cl)c1)c1ccccc1 (configuration not stated)	none
CNc1nc(SCc2ccc(C)cc2)nc2c1CCCC2	WT yeast gro inh 67
O=C(Nc1ccc2oc(=O)ccc2c1)c1cc2ccccc2o1	p47phox inh 32
O=C(Nc1ccc2ccccc2c1)c1ccc(Cl)cc1Cl	none (no result: WT yeast gro inh)
O=S(=O)(Cc1ccccc1)C1CCCCC1O (configuration not stated)	none (no result: WT yeast gro inh)
CC(C)C(=O)N1CCN(c2ccc(NC(=O)c3ccc([N+](=O)[O-])o3)cc2Cl)CC1	WT yeast gro inh 93.6
COCCNC(=O)/C(C#N)=C1\N=C(N)c2ccccc21	none
CCCCOCC1CC(CC#CCN2CCCCC2)C(=O)O1 (configuration not stated)	14-3-3 Bad inh 78
CC(C)(C)C1CCc2sc(-c3nnc(CCl)o3)cc2C1 (configuration not stated)	WT yeast gro inh 68
CC(C)c1ccc(/C=C/C(=O)NCCCc2ccccc2)cc1	WT yeast gro inh 60.8
CC1CN(C)C(C)C/C1=N\Oc1ccc([N+](=O)[O-])cc1 (configuration not stated)	none
Cc1ccc(C2=NNC(=Nc3ccc(F)cc3)SC2)cc1	none
O=C(Nc1ccc(Nc2ccncc2)cc1)c1ccc([N+](=O)[O-])cc1	none (no result: WT yeast gro inh)
Cc1cc(C)c(OCC(=O)N(Cc2ccc(N(C)C)cc2)C2CCS(=O)(=O)C2)c(C)c1 (configuration not stated)	none (no result: WT yeast gro inh)
C=C(C)COc1ccc(-c2[nH]ncc2-c2ccccc2OC)c(O)c1	none
NS(=O)(=O)c1ccc(NC(=S)NCCc2ccccc2)cc1	none
Cc1ccc(NC(=O)N(Cc2ccco2)Cc2cc3cc(C)cc(C)c3nc2Cl)cc1	p47phox inh 160
CC(C)(C)c1ccc(C(=O)NC(=S)NNC(=O)c2cccs2)cc1	WT yeast gro inh 77.3
Cc1cc(N/N=C/c2ccccc2O)nc(-c2ccccc2O)n1	WT yeast gro inh 68.6
COc1ccc(C2/C=C\CN(C(=O)NC(C)C)CC(=O)N2Cc2ccc(F)cc2)cc1 (configuration not stated)	none (no result: RBBP9 inhibitor, WT yeast gro inh)
CCOC(=O)c1ccc(NC2=CC(=O)C(=O)c3ccccc32)cc1	none
COc1ccc(S(=O)(=O)Nc2ccccc2Cl)cc1NC(C)=O	14-3-3 Bad inh 91.3
Cc1ccc(N=c2ssnc2Cl)cc1	eIF4E-4G inh 72.0[fluorescence artefact?]
Cc1cccc(OCCCC(=O)Nc2ccc(Br)cc2)c1	none
C=CCc1ccc(O)c(-c2cc(CC=C)ccc2O)c1	WT yeast gro inh 73.6
O=C(N/N=C/c1ccc(Br)s1)c1ccc([N+](=O)[O-])cc1	14-3-3 Bad inh 71.0
O=C(c1ccc(CNc2c(N3CCCC3)c(=O)c2=O)cc1)N1CCN(C2CCCCC2)CC1	p47phox inh 34.8
CCN(CC(=O)Nc1ccc(C(C)=O)cc1)CC(=O)Nc1ccccc1C(F)(F)F	none
Nc1nnc(CC(=O)N2CCCCC2)s1	eIF4E-4G inh 46
Cc1[nH]n(-c2ccccc2)c(=O)c1C=Nc1ccc(S(=O)(=O)N=C(N)N)cc1	none (no result: WT yeast gro inh)
CCC(C(=O)OCC(=O)Nc1ccc(C(N)=O)cc1)c1ccccc1 (configuration not stated)	none
Cn1c(/C=C/c2ccccc2)nc2ccccc21	WT yeast gro inh 67
Cc1nn(C(=O)c2c(-c3ccccc3)noc2C)c(C)c1N=Nc1cc(C(F)(F)F)cc(C(F)(F)F)c1	none (no result: WT yeast gro inh)
O=C(Cn1cnc2ccccc2c1=O)NNC(=O)c1ccccc1	none (no result: WT yeast gro inh)
O=C(CSc1ccsc1[N+](=O)[O-])Nc1cccc(F)c1	EBV gp42 block 61.7, eIF4E-4G inh 49.9
Cc1nn(-c2nc3ccccc3[nH]2)c(N)c1-c1ccccc1	WT yeast gro inh 72
CC1CN(S(=O)(=O)c2cccc(C(=O)OCc3cc(=O)oc4cc(O)ccc34)c2)CC(C)O1 (configuration not stated)	none (no result: p47phox inh, EBV gp42 block, eIF4E-4G inh, 14-3-3 Bad inh)
O=C(O)c1ccc(NC2=C/C(=N/S(=O)(=O)c3ccccc3)c3ccccc3C2=O)cc1	none
Cc1ccccc1-c1nnc(SCc2ccc(F)cc2)o1	WT yeast gro inh 59.6
COc1ccccc1NC(=O)CC1S/C(=N/N=C2\CCCc3ccccc32)NC1=O (configuration not stated)	WT yeast gro inh 63
Oc1[nH]c2ccc(Br)cc2c1N=NC(=S)Nc1ccc(F)cc1	none (no result: WT yeast gro inh)
COc1ccc(Nc2nc(N)nc(CSC(=S)N3CCCCC3C)n2)cc1 (configuration not stated)	none (no result: WT yeast gro inh)
CC(=O)Nc1cccc(-c2csc(Nc3ccc(C)cn3)n2)c1	none
COC(=O)[C@H](Cc1ccccc1)NC(=O)O[C@H]1C(=O)c2ccc(OC)cc2O[C@@H]1c1ccc2c(c1)OCO2	WT yeast gro inh 62.0
CCCC(=O)Nc1ccc2oc(=O)ccc2c1	none
